Series [1] deals with HepG2. Kind of series: Induction of apoptosis in human HepG2 cells assessed as PARP cleavage at 20 nM incubated for 24 hrs by western blot analysis. The class given is functional, cell-based. An outline of the steps:
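Lysates (20 μg protein) run on 10% polyacrylamide gel, transferred to PVDF, blocked in 5% nonfat milk, probed overnight at 4 °C for cleaved PARP. HRP secondary, ECL detection, densitometry; one-way ANOVA with Dunnett's test vs control.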
In general terms: A western blot detects proteins with antibodies after separation by electrophoresis.

Series [2] addresses Tubulin beta (Homo sapiens) (UniProt P68371+Q9H4B7+Q13509+P04350+Q3ZCM7+P07437+Q13885+Q9BVA1+Q9BUF5+A6NNZ2). Kind of series: Inhibition of N,N'-Ethylenebis(iodoacetamide) binding to beta-tubulin in human HepG2 cells assessed as reduction in EBI/beta-tubulin adduct formation at 5 uM preincubated for 2 hrs followed by EBI addition and measured after 1.5 hrs by Western blot analysis. The class given is cell-based. Conditions: time 3.5 hrs. The essentials: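 HepG2 seeded 5 × 10⁵ cells/well, adhered overnight. Lysate protein (20 μg) run on 10% polyacrylamide gel on ice and transferred to PVDF. Probed with anti-β-tubulin 16 h at 4 °C, then HRP secondary. Chemiluminescence detection.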

The subject of a further series is A549. The experiment in a line: Antiproliferation activity against human A549 cells assessed as cell growth inhibition measured after 72 hrs by MTT assay. The class given is functional. The essentials:
(§1)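 Cells grown in RPMI-1640 with 10% FBS at 37 °C, 5% CO2, seeded at 4−7 × 10³ cells/well and left to adhere overnight. Exposed to a range of concentrations for 72 h, then MTT (2.5 mg/mL stock) added for 4 h. Formazan dissolved in DMSO and absorbance read at 570 nm. GI50 taken as the concentration giving 50% growth inhibition, reported as mean ± SD of at least three independent experiments.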

The next series concerns HCT-116. The experiment in a line: Antiproliferation activity against human HCT116 cells assessed as cell growth inhibition measured after 72 hrs by MTT assay. Format: functional. The essentials:
as §1
For orientation: Formazan colour is commonly taken as a measure of viable cells.

The nature of series [3]: Aqueous solubility of compound in DMSO at pH 7.4 by HPLC analysis. Format: physicochemical. The note with it: aqueous medium. An outline of the steps: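 Solubility measured at pH 7.4. DMSO stock (10 mg/mL) diluted in methanol to five levels to build an HPLC peak-area standard curve. Compound added to 1 mL buffer to make a saturated solution, and the peak area of that solution analysed by HPLC on a C18 column. Solubility calculated from the standard curve.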

Series [4] can be described thus: Inhibition of porcine brain tubulin polymerization measured every 60 sec for 60 mins in presence of GTP by fluorescence assay. Set-up: species or system Sus scrofa. The essentials:
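Fluorescence kit assay using 2 mg/mL porcine brain tubulin with 2 mM MgCl₂, 0.5 mM EGTA, 1 mM GTP and 15% glycerol. Compound at various concentrations preincubated 1 min at 37 °C before adding the tubulin mix. Read at ex 355/em 460 nm every 60 s for 60 min. IC50 is the concentration giving 50% inhibition at 60 min; mean ± SD of ≥3 independent experiments.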

Series [5] has as its system HepG2. Kind of series: Antiproliferation activity against human HepG2 cells assessed as cell growth inhibition measured after 72 hrs by MTT assay. Format: functional. An outline of the steps:
as §1

Series [6] relates to HepG2. The experiment in a line: Antitumor activity against human HepG2 cells xenografted in Balb/c mouse assessed as reduction in tumor volume administered orally as 0.5% MC suspension for 21 days relative to control. Set-up: scale not given: the % may be the effect or the level left. The note with it: time 21 day. The class given is functional. On the technique in general: Xenograft models place foreign cells or tissue in a host animal.

A short description of series [7]: Lipophilicity, log P of the compound in DMSO and n-octanol at pH 7.4 incubated for 10 hrs under stirred condition by HPLC analysis. The class given is physicochemical. Conditions: n-octanol / aqueous phase pH 7.4, pH 7.4. The essentials: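 Partition between n-octanol and water: mixture stirred at room temperature for 10 h, then left at 4 °C overnight. Each phase analysed separately by HPLC on a C18 column. Log P taken from the ratio of peak areas in n-octanol and water.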

Active and inactive are the calls of the source. The calls are words filed in the database; no cut-off is given here.

In the case of `COc1cc2c(c(OC)c1OC)-c1ccc(OC)c(=O)cc1[C@@H](NC(C)=O)CC2`, the result in the series on HepG2 [1] was Active.
Turning to `CC[C@]1(O)C[C@H]2CN(CCc3c([nH]c4ccccc34)[C@@](C(=O)OC)(c3cc4c(cc3OC)N(C=O)[C@H]3[C@@](O)(C(=O)OC)[C@H](OC(C)=O)[C@]5(CC)C=CCN6CC[C@]43[C@@H]65)C2)C1`, in series [2], the inhibition result is “inactive”.
The GI50 is the concentration that inhibits growth by half. Broadly, the solubility is how much of the substance goes into solution per volume. What is called IC50 is the concentration needed to halve the response being measured. A word on the logD: it is lipophilicity at a set pH, counting ionised and neutral species. Take `CCOc1cccc(Nc2nn(C)c3c2Cc2cc(OCC)c(OCC(N)=O)cc2-3)c1`: the GI50 amounted to 0.0232 µM in the series with A549, 0.0396 µM in the series on HCT-116 and 0.0086 µM in the series on HepG2 [5]. In [3], this molecule displayed a solubility below 5 µg/mL. Besides, in series [4], the IC50 stood at 4.1 µM. Moreover, the Activity with HepG2 [6] turned out to be 50%. In [7], this molecule displayed a logD at 10 h of 3.18.

For the origin of these results see ChEMBL document CHEMBL4699650, “SAR Investigation and Discovery of Water-Soluble 1-Methyl-1,4-dihydroindeno[1,2-c]pyrazoles as Potent Tubulin Polymerization Inhibitors” (J Med Chem, 2020).
